Data on 15 molecules can be found in ChEMBL document CHEMBL4130533, “Cytotoxic Cardiac Glycoside Constituents of Vallaris glabra Leaves” (J Nat Prod, 2017).

SMILES strings stand for the structures.

In test [1] the test system is HT-29. As to the kind of experiment: Antiproliferative activity against human HT-29 cells by MTT assay. It counts as functional, cell-based. In outline: (§1)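 Antiproliferative MTT (microculture tetrazolium) assay run by a previously reported protocol, giving IC50 values. Cell lines came from ATCC: HeLaS3 cervix adenocarcinoma (CCL-2.2), A549 lung carcinoma (CCL-185), HT-29 colorectal adenocarcinoma (HTB-38), and nontumorigenic normal African green monkey kidney Vero (CCL-81).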
(In general: Tetrazolium dyes change colour on reduction, which living cells bring about.)

The subject of test [2] is HeLa S3. As to the kind of experiment: Antiproliferative activity against human HeLaS3 cells by MTT assay. It counts as functional, cell-based. In short, it runs like this:
as §1

Test [3] relates to A549. As to the kind of experiment: Antiproliferative activity against human A549 cells by MTT assay. The class given is functional, cell-based. In outline: as §1
The subject of test [4] is Vero. Briefly: Antiproliferative activity against African green monkey Vero cells by MTT assay. The class given is cell-based. The note with it: Chlorocebus sabaeus. In short, it runs like this: as §1

By IC50 is commonly meant the point on the concentration scale where inhibition reaches its midpoint. As to `CO[C@H]1[C@@H](O)[C@H](O[C@H]2CC[C@@]3(C)[C@H](CC[C@@H]4[C@@H]3CC[C@]3(C)[C@@H](C5=CC(=O)OC5)[C@@H](OC(C)=O)C[C@]43O)C2)O[C@@H](C)[C@@H]1O[C@@H]1O[C@H](CO[C@@H]2O[C@H](CO)[C@@H](O)[C@H](O)[C@H]2O)[C@@H](O)[C@H](O)[C@H]1O`, the IC50 was 1400 nM in test [1], 400 nM in test [2], 600 nM in test [3] and 4800 nM in test [4].
Regarding `CO[C@H]1[C@@H](O)[C@H](C)O[C@@H](O[C@H]2CC[C@@]3(C)[C@H](CC[C@@H]4[C@@H]3CC[C@]3(C)[C@@H](C5=CC(=O)OC5)[C@@H](OC(C)=O)C[C@]43O)C2)[C@@H]1OC(C)=O`, the IC50 in test [1] is 100 nM; in test [2] it was 100 nM; in test [3], 30 nM; in test [4], 300 nM.
Turning to `CO[C@@H]1[C@@H](O)[C@H](O[C@H]2CC[C@@]3(C)[C@H](CC[C@@H]4[C@@H]3CC[C@]3(C)[C@@H](C5=CC(=O)OC5)[C@@H](OC(C)=O)C[C@]43O)C2)O[C@@H](C)[C@@H]1O[C@@H]1O[C@H](CO[C@@H]2O[C@H](CO)[C@@H](O)[C@H](O)[C@H]2O)[C@@H](O)[C@H](O)[C@H]1O`, the IC50 in test [1] came to 1600 nM; in test [2], 500 nM; in test [3], 1200 nM; in test [4], 6900 nM.
`CO[C@H]1[C@@H](O)[C@H](O[C@H]2CC[C@@]3(C)[C@H](CC[C@@H]4[C@@H]3CC[C@]3(C)C(C5=CC(=O)OC5)=CC[C@]43O)C2)O[C@@H](C)[C@@H]1O[C@@H]1O[C@H](CO)[C@@H](O)[C@H](O)[C@H]1O`: the IC50 in test [1] was 800 nM; in test [2] it was 700 nM; in test [3], 300 nM; in test [4] it was 2500 nM.
For `CO[C@@H]1[C@@H](O[C@@H]2O[C@H](CO)[C@@H](O)[C@H](O)[C@H]2O)[C@H](C)O[C@@H](O[C@H]2CC[C@@]3(C)[C@H](CC[C@@H]4[C@@H]3CC[C@]3(C)C(C5=CC(=O)OC5)=CC[C@]43O)C2)[C@@H]1OC(C)=O`, in that order: greater than 10000 nM, greater than 10000 nM, greater than 10000 nM and greater than 10000 nM.
The corresponding values for `CO[C@H]1[C@@H](O)[C@H](O[C@H]2CC[C@@]3(C)[C@H](CC[C@@H]4[C@@H]3CC[C@]3(C)[C@@H](C5=CC(=O)OC5)[C@@H](OC(C)=O)C[C@]43O)C2)O[C@@H](C)[C@@H]1O[C@@H]1O[C@H](CO)[C@@H](O)[C@H](O)[C@H]1O` are 200 nM, 200 nM, 100 nM and 700 nM.
For `CO[C@@H]1[C@@H](O[C@@H]2O[C@H](CO)[C@@H](O)[C@H](O)[C@H]2O)[C@H](C)O[C@@H](O[C@H]2CC[C@@]3(C)[C@H](CC[C@@H]4[C@@H]3CC[C@]3(C)[C@@H](C5=CC(=O)OC5)[C@@H](OC(C)=O)C[C@]43O)C2)[C@@H]1OC(C)=O`, in that order: 1900 nM, 1400 nM, 1500 nM and 5800 nM.
Regarding `CO[C@@H]1[C@@H](O)[C@H](O[C@H]2CC[C@@]3(C)[C@H](CC[C@@H]4[C@@H]3CC[C@]3(C)[C@@H](C5=CC(=O)OC5)[C@@H](O)C[C@]43O)C2)O[C@@H](C)[C@@H]1O[C@@H]1O[C@H](CO)[C@@H](O)[C@H](O)[C@H]1O`, the IC50 in test [1] was 6400 nM; in test [2] it was 6800 nM; in test [3], 3800 nM; in test [4], greater than 10000 nM.
`CO[C@@H]1[C@@H](O[C@@H]2O[C@H](CO[C@@H]3O[C@H](CO)[C@@H](O)[C@H](O)[C@H]3O)[C@@H](O)[C@H](O)[C@H]2O)[C@H](C)O[C@@H](O[C@H]2CC[C@@]3(C)[C@H](CC[C@@H]4[C@@H]3CC[C@]3(C)[C@@H](C5=CC(=O)OC5)[C@@H](OC(C)=O)C[C@]43O)C2)[C@@H]1OC(C)=O`: the IC50 in test [1] is 5000 nM; in test [2], 1600 nM; in test [3] it was 2100 nM; in test [4] it was greater than 10000 nM.
For `CO[C@@H]1[C@@H](O)[C@H](O[C@H]2CC[C@@]3(C)[C@H](CC[C@@H]4[C@@H]3CC[C@]3(C)C(C5=CC(=O)OC5)=CC[C@]43O)C2)O[C@@H](C)[C@@H]1O[C@@H]1O[C@H](CO)[C@@H](O)[C@H](O)[C@H]1O`, in that order: 1900 nM, 700 nM, 1600 nM and 6200 nM.
As to `CO[C@@H]1[C@@H](O)[C@H](C)O[C@@H](O[C@H]2CC[C@@]3(C)[C@H](CC[C@@H]4[C@@H]3CC[C@]3(C)[C@@H](C5=CC(=O)OC5)[C@@H](OC(C)=O)C[C@]43O)C2)[C@@H]1OC(C)=O`, the IC50 was 100 nM in test [1], 40 nM in test [2], 500 nM in test [3] and 200 nM in test [4].
For `CO[C@H]1[C@@H](O[C@@H]2O[C@H](CO)[C@@H](O)[C@H](O)[C@H]2O)[C@H](C)O[C@@H](O[C@H]2CC[C@@]3(C)[C@H](CC[C@@H]4[C@@H]3CC[C@]3(C)[C@@H](C5=CC(=O)OC5)[C@@H](OC(C)=O)C[C@]43O)C2)[C@@H]1OC(C)=O`, in that order: 600 nM, 400 nM, 600 nM and 2200 nM.
For `CO[C@@H]1[C@@H](O)[C@H](O[C@H]2CC[C@@]3(C)[C@H](CC[C@@H]4[C@@H]3CC[C@]3(C)[C@@H](C5=CC(=O)OC5)[C@@H](OC(C)=O)C[C@]43O)C2)O[C@@H](C)[C@@H]1O[C@@H]1O[C@H](CO)[C@@H](O)[C@H](O)[C@H]1O`, in that order: 200 nM, 100 nM, 100 nM and 600 nM.
For `COc1cccc2c1C(=O)c1c(O)c3c(c(O)c1C2=O)C[C@@](O)(C(=O)CO)C[C@@H]3O[C@H]1C[C@H](N)[C@H](O)[C@H](C)O1` [DOXORUBICIN], in that order: 400 nM, less than 100 nM, 5000 nM and 6600 nM.
Consider `COc1cc([C@@H]2c3cc4c(cc3[C@@H](O[C@@H]3O[C@@H]5CO[C@@H](C)O[C@H]5[C@H](O)[C@H]3O)[C@H]3COC(=O)[C@H]23)OCO4)cc(OC)c1O` [ETOPOSIDE], for which the IC50 is 7600 nM in test [1], 500 nM in test [2], greater than 10000 nM in test [3] and greater than 10000 nM in test [4].
